One compound from ChEMBL document CHEMBL4842317, “Discovery of novel 3-hydroxyandrosta-5,7-Diene-17-Carboxylic acid derivatives as anti-inflammatory bowel diseases (IBD) agents” (Eur J Med Chem, 2021) can be followed below.

Usually inhibition stands for the share of the control response that was lost under treatment. Usually IC50 stands for the concentration needed to halve the response being measured.

Assay [1] deals with RAW264.7. The assay is described as follows: Antiinflammatory activity against mouse RAW264.7 cells assessed as decrease in LPS-induced TNF-alpha mRNA expression at 20 uM in presence of LPS by qRT-PCR analysis. It is filed as functional, cell-based. Put shortly: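 RAW 264.7 cells are grown 12 h in six-well plates, then exposed to LPS (100 ng/ml) plus compound for 8 h. Reverse transcription is followed by SYBR Green qPCR with GAPDH as internal control. Relative expression is calculated by 2^-ΔΔCT versus the untreated control. Mean + SD from three independent experiments.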

Assay [2] concerns RAW264.7. The assay is described as follows: Antiinflammatory activity against mouse RAW264.7 cells assessed as inhibition of LPS-induced NO production at 20 uM after 24 hrs by Griess assay. It is filed as functional. The method, boiled down:
(§1)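 RAW 264.7 cells (1 × 10^5 cells/mL) are cultured 24 h, stimulated with LPS (100 ng/mL final), and treated with compounds from 100 μM downward for 24 h in DMEM with 10% FBS. Medium nitrite is measured by Griess reaction (sulfanilamide, naphthylethylenediamine, phosphoric acid, 10 min, room temperature, dark). Mean + SD from three independent experiments.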

The test system of assay [3] is Mus musculus. As to the kind of experiment: Antiinflammatory activity against DSS-induced colitis C57BL/6 mouse model assessed as reduction in scores of stool consistency and bleeding at 20 mg/kg, ip administered for 7 days by immunohistochemistry analysis. The class given is functional, organism-based. The conditions noted are these: time 7.0 day.
The subject of assay [4] is RAW264.7. As to the kind of experiment: Antiinflammatory activity against mouse RAW264.7 cells assessed as inhibition of LPS-induced NO production measured after 24 hrs by Griess assay. The class given is functional, cell-based. Particulars: RAW264.7, 24 h. The method, boiled down:
as §1
(In general: The Griess reaction detects nitrite, a stable product of nitric oxide.)

The test system of assay [5] is Mus musculus. The assay is described as follows: Antiinflammatory activity against DSS-induced colitis C57BL/6 mouse model assessed as dispersed CD86-positive cells in colon at 20 mg/kg, ip administered for 7 days by hematoxylin and eosin staining based microscopic analysis. It is filed as functional, organism-based. Particulars: time 7.0 day. The method, boiled down: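 DSS colitis (3.5% DSS, male C57BL/6 mice, n=5 per group) with 7-day intraperitoneal dosing in saline/castor oil/ethanol/DMSO vehicle. Colons are fixed in formalin, paraffin-embedded and stained with H&E (viewed at 200X). Separately, sections undergo CD86 immunohistochemistry (citrate antigen retrieval, 3% H2O2 block, 1:200 primary and HRP secondary, hematoxylin counterstain) viewed at 400X.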

Activity calls are given as the source filed them. No cut-off for these calls is given here.

Consider `C[C@@H]1C[C@H]2[C@@H]3CCC4=CC(=O)C=C[C@]4(C)[C@@]3(F)[C@@H](O)C[C@]2(C)[C@@]1(O)C(=O)CO` [DEXAMETHASONE], for which the result in the assay with RAW264.7 [1], with Mus musculus [3] and in the assay with Mus musculus [5] was Active. Moreover, the inhibition at 20 µM with RAW264.7 [2] was found to be 93.6%. For the same compound, in the assay with RAW264.7 [4], the half-inhibitory concentration (IC50) amounted to 14.8 µM.
